Experimental findings from ChEMBL document CHEMBL1150569, “Three new furan derivatives and a new fatty acid from a Taiwanese marine sponge Plakortis simplex” (J Nat Prod, 2001) are described below.

The nature of assay [1]: Cytotoxicity against human COLO250 cells. The class given is functional, cell-based. An outline of the steps:
(§1)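 In vitro cytotoxicity against human tumor cells: COLO-250 colon carcinoma cells and KB-16 nasopharyngeal carcinoma cells. Activity expressed as IC50 in µg/mL.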

Assay [2] is described as follows: Cytotoxicity against human KB16 cells. The class given is functional, cell-based. An outline of the steps:
as §1

Setting [3] is: Homo sapiens, KB16, read-out: IC50.

Converted amounts (≈) assume the structure as drawn.

For the compound `COC(=O)/C=C\C=C/C(=O)O`, the IC50 entry in assay [1] and in assay [2] (kb16) was “Not Active” each time.
Consider `CCCCCCCCCCCCCCCC[C@@]1(OC)C=C[C@H](CC(=O)OC)OO1`, for which the IC50 entry in assay [1] and in assay [2] (kb16) was “Not Active” throughout.
Take `COC(=O)CCC(=O)CC(=O)OC`: the IC50 entry in assay [1] and in assay [2] (kb16) was “Not Active” each time.
Turning to `COC(=O)C[C@@H]1C=CC(=O)O1`, the IC50 entry in assay [1] and in assay [2] (kb16) was “Not Active” throughout.
With `CCCCCCCCCCCCCCCC[C@@]1(OC)C=C[C@@H](CC(=O)OC)OO1` [CHONDRILLIN], the figures for the IC50 result in assay [1] and in assay [2] (setting [3]) were “Not Active” and 0.74 µg/mL (≈ 1.79 µM), respectively.
As for `CCCCCCCCCCCCCCCCc1ccc(CC(=O)OC)o1` [PLAKORSIN A], the half-inhibitory concentration (IC50) entry in assay [1] and in assay [2] (kb16) was “Not Active” each time.
As to `CCCCCCCCCCCCCCCCc1ccc(CC(=O)O)o1` [PLAKORSIN B], the half-inhibitory concentration (IC50) (usually the concentration needed to halve the response being measured) in assay [1] (Homo sapiens, read-out: IC50) stood at 0.28 µg/mL (≈ 0.799 µM); in assay [2] (setting [3]) it was 3.43 µg/mL (≈ 9.78 µM).
With `CCCCC(CCC=O)CCCCCCCc1ccc(CC(=O)OC)o1` (stereo not drawn) [PLAKORSIN C], the IC50 entry in assay [1] and in assay [2] (kb16) was “Not Active” in each case.
For the compound `CCCCCCCCCCCCCCCCC(=O)/C=C/C1OC1C(=O)O` (stereo not drawn) [PLAKORTIC ACID], the half-maximal inhibitory concentration (IC50) result in assay [1] and in assay [2] (kb16) was “Not Active” throughout.
